This note sets out measurements from publication PMC8905529 (RSC Chemical Biology, 2022).

The target in series [1] is T1, ComD1 receptor (Streptococcus pneumoniae serotype 2, UniProt A0A0H2ZM50).
T1 sequence (A0A0H2ZM50 1-441): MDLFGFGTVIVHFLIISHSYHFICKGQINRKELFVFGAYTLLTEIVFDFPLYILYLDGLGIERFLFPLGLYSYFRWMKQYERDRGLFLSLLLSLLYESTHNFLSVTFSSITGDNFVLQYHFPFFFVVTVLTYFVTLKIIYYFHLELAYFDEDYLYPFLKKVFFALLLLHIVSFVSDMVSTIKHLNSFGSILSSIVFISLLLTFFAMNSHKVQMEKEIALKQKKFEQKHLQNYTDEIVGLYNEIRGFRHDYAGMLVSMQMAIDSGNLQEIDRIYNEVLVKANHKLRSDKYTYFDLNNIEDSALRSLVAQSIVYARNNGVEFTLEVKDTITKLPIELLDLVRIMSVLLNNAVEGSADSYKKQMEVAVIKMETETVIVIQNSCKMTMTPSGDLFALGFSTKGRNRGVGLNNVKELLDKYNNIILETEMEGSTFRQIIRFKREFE
Description: β-galactosidase competitive inhibition reporter assay, D39pcomX::lacZ. It is filed as cell-based. Put shortly:
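Early-exponential D39pcomX::lacZ in THY (OD600 0.30–0.35) was incubated 30 min at 37 °C. Cells were then Triton X-100-lysed and given ONPG (0.4 mg mL−1) for 3 h at 37 °C, quenched with sodium carbonate, and read at OD420/550 for Miller units.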
On the technique in general: In a reporter assay the amount or activity of a reporter protein is the signal.

For series [2], the system named is trypsin. Briefly: Enzymatic. It is filed as in vitro ADME. The settings on record: trypsin in PBS, pH 7.4. Put shortly: (§1)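 Test peptide at 0.33 mM final in PBS (pH 7.4) with trypsin or chymotrypsin at 0.05 μg mL−1 final. Incubated at 37 °C with shaking (200 rpm) for 24 h. Fragments were identified by MALDI-TOF MS and ESI-TOF LC-MS.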
Series [3] concerns chymotrypsin. Description: Enzymatic. In kind it is in vitro ADME. To be noted: chymotrypsin in PBS, pH 7.4. Put shortly:
as §1

The target in series [4] is T1, ComD1 receptor. Briefly: β-galactosidase activation reporter assay, D39pcomX::lacZ. In kind it is cell-based. A digest of the protocol:
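D39pcomX::lacZ was grown on THY agar (5% horse serum, 4 μg mL−1 chloramphenicol), then in THY overnight, diluted 1:50 and grown to OD600 0.30–0.35. […] After 30 min at 37 °C, cells were lysed with Triton X-100 and given ONPG (0.4 mg mL−1, pH 7.0) for 3 h. Reads: OD420/550, Miller units; EC50 by nonlinear regression.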

Where a SMILES comes first, the peptide text is derived from it. [ ]: non-standard residue; d: D form. Cha = N[C@@H](CC1CCCCC1)C(=O)O; hLeu = CC(C)CC[C@H](N)C(=O)O

Broadly, the IC50 is the concentration that inhibits the measured activity by half. High values mean lower potency, low ones higher potency. For `CC[C@H](C)[C@H](NC(=O)[C@H](Cc1ccccc1)NC(=O)[C@H](CC(=O)O)NC(=O)[C@H](CCCNC(=N)N)NC(=O)[C@H](Cc1ccccc1)NC(=O)[C@H](CCC(C)C)NC(=O)[C@H](CCCCN)NC(=O)[C@H](CO)NC(=O)[C@H](CC(C)C)NC(=O)[C@H](CCCNC(=N)N)NC(=O)[C@H](CCSC)NC(=O)[C@H](C)N)C(=O)N[C@@H](CC(C)C)C(=O)N[C@@H](CCC(N)=O)C(=O)N[C@@H](CCCNC(=N)N)C(=O)N[C@@H](CCCCN)C(=O)N[C@@H](CCCCN)C(=O)O` [CSP1-E1A/F7HLeu] (H-AMRLSK[hLeu]FRDFILQRKK-OH), the IC50 in series [1] was 72 nM.

In general, half-life refers to the time in which the quantity being followed falls by half. Low readings indicate rapid decline, high ones slow decline. A word on the EC50: it is the concentration that produces a half-maximal response. Regarding `CSCC[C@H](NC(=O)[C@@H](N)CCC(=O)O)C(=O)N[C@@H](CCCNC(=N)N)C(=O)N[C@@H](CC(C)C)C(=O)N[C@@H](CO)C(=O)N[C@@H](CCCCN)C(=O)N[C@@H](CC1CCCCC1)C(=O)N[C@@H](Cc1ccccc1)C(=O)N[C@@H](CCCNC(=N)N)C(=O)N[C@@H](CC(=O)O)C(=O)N[C@@H](Cc1ccccc1)C(=O)N[C@@H](CC1CCCCC1)C(=O)N[C@@H](CC(C)C)C(=O)N[C@@H](CCC(N)=O)C(=O)N[C@@H](CCCNC(=N)N)C(=O)N[C@@H](CCCCN)C(=O)N[C@@H](CCCCN)C(=O)O` [CSP1-F7Cha/I12Cha] (H-EMRLSK[Cha]FRDF[Cha]LQRKK-OH), the half-life at 0.33 mM in series [2] is 180 min; in series [3], 360 min. The EC50 in series [4] was < 1 nM.

Regarding `CC[C@H](C)[C@H](NC(=O)[C@H](Cc1ccccc1)NC(=O)[C@H](CC(=O)O)NC(=O)[C@H](CCCNC(=N)N)NC(=O)[C@H](Cc1ccccc1)NC(=O)[C@H](CC1CCCCC1)NC(=O)[C@H](CCCCN)NC(=O)[C@H](CO)NC(=O)[C@H](CC(C)C)NC(=O)[C@H](CCCNC(=N)N)NC(=O)[C@H](CCSC)NC(=O)[C@H](C)N)C(=O)N[C@@H](CC(C)C)C(=O)N[C@@H](CCC(N)=O)C(=O)N[C@@H](CCCNC(=N)N)C(=O)N[C@@H](CCCCN)C(=O)N[C@@H](CCCCN)C(=O)O` [CSP1-E1A/F7Cha] (H-AMRLSK[Cha]FRDFILQRKK-OH), the half-life at 0.33 mM in series [2] and in series [3] was 240 min each time. The IC50 in series [1] worked out at 36 nM.

For `CSCC[C@H](NC(=O)[C@H](C)N)C(=O)N[C@@H](CCCNC(=N)N)C(=O)N[C@@H](CC(C)C)C(=O)N[C@@H](CO)C(=O)N[C@@H](CCCCN)C(=O)N[C@@H](CC1CCCCC1)C(=O)N[C@@H](Cc1ccccc1)C(=O)N[C@@H](CCCNC(=N)N)C(=O)N[C@@H](CC(=O)O)C(=O)N[C@@H](Cc1ccccc1)C(=O)N[C@@H](CC1CCCCC1)C(=O)N[C@@H](CC(C)C)C(=O)N[C@@H](CCC(N)=O)C(=O)N[C@@H](CCCNC(=N)N)C(=O)N[C@@H](CCCCN)C(=O)N[C@@H](CCCCN)C(=O)O` [CSP1-E1A/F7Cha/I12Cha] (H-AMRLSK[Cha]FRDF[Cha]LQRKK-OH), the IC50 in series [1] was found to be 72 nM.

Molecule `CSCC[C@H](NC(=O)[C@H](C)N)C(=O)N[C@@H](CCCNC(=N)N)C(=O)N[C@@H](CC(C)C)C(=O)N[C@@H](CO)C(=O)N[C@@H](CCCCN)C(=O)N[C@@H](CC1CCCCC1)C(=O)N[C@@H](Cc1ccccc1)C(=O)N[C@@H](CCCNC(=N)N)C(=O)N[C@@H](CC(=O)O)C(=O)N[C@@H](Cc1ccccc1)C(=O)N[C@@H](CCC(C)C)C(=O)N[C@@H](CC(C)C)C(=O)N[C@@H](CCC(N)=O)C(=O)N[C@@H](CCCNC(=N)N)C(=O)N[C@@H](CCCCN)C(=O)N[C@@H](CCCCN)C(=O)O` [CSP1-E1A/F7Cha/I12HLeu] (H-AMRLSK[Cha]FRDF[hLeu]LQRKK-OH) came in with an IC50 in series [1] of 57 nM.

In the case of `CC[C@H](C)[C@H](NC(=O)[C@H](Cc1ccccc1)NC(=O)[C@H](CC(=O)O)NC(=O)[C@H](CCCNC(=N)N)NC(=O)[C@H](Cc1ccccc1)NC(=O)[C@H](Cc1ccccc1)NC(=O)[C@H](CCCCN)NC(=O)[C@H](CO)NC(=O)[C@H](CC(C)C)NC(=O)[C@H](CCCNC(=N)N)NC(=O)[C@H](CCSC)NC(=O)[C@@H](N)CCC(=O)O)C(=O)N[C@@H](CC(C)C)C(=O)N[C@@H](CCC(N)=O)C(=O)N[C@@H](CCCNC(=N)N)C(=O)N[C@@H](CCCCN)C(=O)N[C@@H](CCCCN)C(=O)O` [CSP1, reference compound], the half-life at 0.33 mM was 30 min in series [2] and 60 min in series [3].
